Test results as given in ChEMBL document CHEMBL4680134, “Structural optimization of natural product nordihydroguaretic acid to discover novel analogues as AcrB inhibitors” (Eur J Med Chem, 2020).

Columns and labels:
[1] = molecular target: T1, Multidrug efflux pump subunit AcrB (Escherichia coli (strain K12)) (UniProt P31224); assay: Inhibition of AcrB in Escherichia coli BW25113 assessed as potentiation of rifampicin induced antibacterial activity by measuring rifampicin MIC at 32 ug/ml measured after 18 hrs by checkerboard titration method (reference value: 16 ug/ml); conditions: dose 32.0 µg/ml
T1 sequence (whole entry): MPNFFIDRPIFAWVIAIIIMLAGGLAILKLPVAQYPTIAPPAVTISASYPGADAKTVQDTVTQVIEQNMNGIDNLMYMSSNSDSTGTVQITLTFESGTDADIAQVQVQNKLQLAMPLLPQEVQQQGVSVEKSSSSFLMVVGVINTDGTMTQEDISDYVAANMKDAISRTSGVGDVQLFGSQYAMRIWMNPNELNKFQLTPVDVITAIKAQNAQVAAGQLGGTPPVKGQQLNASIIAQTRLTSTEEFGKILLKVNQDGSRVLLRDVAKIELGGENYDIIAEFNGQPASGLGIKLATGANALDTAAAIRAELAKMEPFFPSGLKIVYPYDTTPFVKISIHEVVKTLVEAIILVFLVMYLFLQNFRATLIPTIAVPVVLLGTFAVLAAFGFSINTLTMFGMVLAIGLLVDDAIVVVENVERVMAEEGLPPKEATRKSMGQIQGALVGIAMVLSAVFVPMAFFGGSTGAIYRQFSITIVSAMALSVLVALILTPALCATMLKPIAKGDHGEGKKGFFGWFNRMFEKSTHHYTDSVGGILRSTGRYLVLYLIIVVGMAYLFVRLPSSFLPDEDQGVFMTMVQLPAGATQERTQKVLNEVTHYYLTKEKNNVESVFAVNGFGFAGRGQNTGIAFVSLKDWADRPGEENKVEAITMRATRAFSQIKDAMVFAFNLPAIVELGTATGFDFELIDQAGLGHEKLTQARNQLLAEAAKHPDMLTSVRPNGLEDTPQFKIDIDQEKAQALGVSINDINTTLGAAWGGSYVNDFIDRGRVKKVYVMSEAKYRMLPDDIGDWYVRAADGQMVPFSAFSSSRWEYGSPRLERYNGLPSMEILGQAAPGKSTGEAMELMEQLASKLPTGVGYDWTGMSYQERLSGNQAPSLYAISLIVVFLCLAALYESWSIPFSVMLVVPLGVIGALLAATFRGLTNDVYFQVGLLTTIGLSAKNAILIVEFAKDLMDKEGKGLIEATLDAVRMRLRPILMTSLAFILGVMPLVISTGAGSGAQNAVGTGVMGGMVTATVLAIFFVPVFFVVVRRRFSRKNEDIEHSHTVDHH

[2] = molecular target: T1, Multidrug efflux pump subunit AcrB (Escherichia coli (strain K12)); assay: Inhibition of AcrB in Escherichia coli BW25113 assessed as potentiation of tetraphenylphosphonium induced antibacterial activity by measuring tetraphenylphosphonium MIC at 128 ug/ml measured after 18 hrs by checkerboard titration method (reference value: 1024 ug/ml); conditions: dose 128.0 µg/ml
[3] = molecular target: T1, Multidrug efflux pump subunit AcrB (Escherichia coli (strain K12)); assay: Inhibition of AcrB in Escherichia coli BW25113 assessed as potentiation of chloramphenicol induced antibacterial activity by measuring chloramphenicol MIC at 16 ug/ml measured after 18 hrs by checkerboard titration method (reference value: 8 ug/ml); conditions: dose 16.0 µg/ml
[4] = molecular target: T1, Multidrug efflux pump subunit AcrB (Escherichia coli (strain K12)); assay: Inhibition of AcrB in Escherichia coli BW25113 assessed as potentiation of chloramphenicol induced antibacterial activity by measuring chloramphenicol MIC at 64 ug/ml measured after 18 hrs by checkerboard titration method (reference value: 8 ug/ml); conditions: dose 64.0 µg/ml
[5] = molecular target: T1, Multidrug efflux pump subunit AcrB (Escherichia coli (strain K12)); assay: Inhibition of AcrB in Escherichia coli BW25113 assessed as potentiation of tetraphenylphosphonium induced antibacterial activity by measuring tetraphenylphosphonium MIC at 64 ug/ml measured after 18 hrs by checkerboard titration method (reference value: 1024 ug/ml); conditions: dose 64.0 µg/ml
[6] = molecular target: T1, Multidrug efflux pump subunit AcrB (Escherichia coli (strain K12)); assay: Inhibition of AcrB in Escherichia coli BW25113 assessed as potentiation of levofloxacin induced antibacterial activity by measuring levofloxacin MIC at 64 ug/ml measured after 18 hrs by checkerboard titration method (reference value: 0.06 ug/ml); conditions: dose 64.0 µg/ml
[7] = molecular target: T1, Multidrug efflux pump subunit AcrB (Escherichia coli (strain K12)); assay: Inhibition of AcrB in Escherichia coli BW25113 assessed as potentiation of levofloxacin induced antibacterial activity by measuring levofloxacin MIC at 128 ug/ml measured after 18 hrs by checkerboard titration method (reference value: 0.06 ug/ml); conditions: dose 128.0 µg/ml
[8] = Growth inhibition of Escherichia coli harboring AcrB deletion mutant at 64 ug/ml after 18 hrs by broth microdilution assay; conditions: dose 64 µg/ml
Method in brief: (§1)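 MIC determined by 96-well broth microdilution in E. coli BW25113 expressing AcrB ((+)AcrB) and an isogenic acrB-deleted strain ((-)AcrB). Used to set the compound concentrations for synergy testing that produce no direct antibacterial effect.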

[9] = molecular target: T1, Multidrug efflux pump subunit AcrB (Escherichia coli (strain K12)); assay: Inhibition of AcrB in Escherichia coli BW25113 assessed as potentiation of erythromycin induced antibacterial activity by measuring erythromycin MIC at 128 ug/ml measured after 18 hrs by checkerboard titration method (reference value: 64 ug/ml); conditions: dose 128.0 µg/ml
[10] = molecular target: T1, Multidrug efflux pump subunit AcrB (Escherichia coli (strain K12)); assay: Inhibition of AcrB in Escherichia coli BW25113 assessed as potentiation of tetraphenylphosphonium induced antibacterial activity by measuring tetraphenylphosphonium MIC at 32 ug/ml measured after 18 hrs by checkerboard titration method (reference value: 1024 ug/ml); conditions: dose 32.0 µg/ml
[11] = Growth inhibition of Escherichia coli BW25113 expressing AcrB at 512 ug/ml after 18 hrs by broth microdilution assay; conditions: dose 512 µg/ml; method in brief: as §1
[12] = molecular target: T1, Multidrug efflux pump subunit AcrB (Escherichia coli (strain K12)); assay: Inhibition of AcrB in Escherichia coli BW25113 assessed as potentiation of levofloxacin induced antibacterial activity by measuring levofloxacin MIC at 16 ug/ml measured after 18 hrs by checkerboard titration method (reference value: 0.06 ug/ml); conditions: dose 16.0 µg/ml
[13] = molecular target: T1, Multidrug efflux pump subunit AcrB (Escherichia coli (strain K12)); assay: Inhibition of AcrB in Escherichia coli BW25113 assessed as potentiation of levofloxacin induced antibacterial activity by measuring levofloxacin MIC at 32 ug/ml measured after 18 hrs by checkerboard titration method (reference value: 0.06 ug/ml); conditions: dose 32.0 µg/ml
[14] = molecular target: T1, Multidrug efflux pump subunit AcrB (Escherichia coli (strain K12)); assay: Inhibition of AcrB in Escherichia coli BW25113 assessed as potentiation of erythromycin induced antibacterial activity by measuring erythromycin MIC at 16 ug/ml measured after 18 hrs by checkerboard titration method (reference value: 64 ug/ml); conditions: dose 16.0 µg/ml
[15] = molecular target: T1, Multidrug efflux pump subunit AcrB (Escherichia coli (strain K12)); assay: Inhibition of AcrB in Escherichia coli BW25113 assessed as potentiation of rifampicin induced antibacterial activity by measuring rifampicin MIC at 64 ug/ml measured after 18 hrs by checkerboard titration method (reference value: 16 ug/ml); conditions: dose 64.0 µg/ml
[16] = molecular target: T1, Multidrug efflux pump subunit AcrB (Escherichia coli (strain K12)); assay: Inhibition of AcrB in Escherichia coli BW25113 assessed as potentiation of chloramphenicol induced antibacterial activity by measuring chloramphenicol MIC at 32 ug/ml measured after 18 hrs by checkerboard titration method (reference value: 8 ug/ml); conditions: dose 32.0 µg/ml
[17] = molecular target: T1, Multidrug efflux pump subunit AcrB (Escherichia coli (strain K12)); assay: Inhibition of AcrB in Escherichia coli BW25113 assessed as potentiation of chloramphenicol induced antibacterial activity by measuring chloramphenicol MIC at 128 ug/ml measured after 18 hrs by checkerboard titration method (reference value: 8 ug/ml); conditions: dose 128.0 µg/ml

Row | Compound | MIC [1] | MIC [2] | MIC [3] | MIC [4] | MIC [5] | MIC [6] | MIC [7] | growth inhibition (GI) [8] | MIC [9] | MIC [10] | growth inhibition (GI) [11] | MIC [12] | MIC [13] | MIC [14] | MIC [15] | MIC [16] | MIC [17]
1 | Oc1ccc(CCCCc2ccc(Cl)cc2)cc1O | 16 µg/mL | 512 µg/mL | 16 µg/mL | 16 µg/mL | 512 µg/mL | 0.06 µg/mL | 0.06 µg/mL | Non-Toxic | 64 µg/mL | 1020 µg/mL | Non-Toxic | 0.06 µg/mL | 0.06 µg/mL | 64 µg/mL | 16 µg/mL | 16 µg/mL | 16 µg/mL
2 | C[C@H](Cc1ccc(O)c(O)c1)[C@@H](C)Cc1ccc(O)c(O)c1 [MASOPROCOL] | 16 µg/mL | 128 µg/mL |  | 8 µg/mL | 1020 µg/mL | 0.03 µg/mL | 0.03 µg/mL |  | 64 µg/mL | 1020 µg/mL |  |  | 0.06 µg/mL |  | 16 µg/mL | 8 µg/mL | 4 µg/mL
3 | Oc1ccc(CCCCc2ccc(Br)cc2)cc1O | 16 µg/mL | 512 µg/mL | 8 µg/mL | 8 µg/mL | 512 µg/mL | 0.06 µg/mL | 0.06 µg/mL | Non-Toxic | 64 µg/mL | 1020 µg/mL | Non-Toxic | 0.06 µg/mL | 0.06 µg/mL | 64 µg/mL | 16 µg/mL | 8 µg/mL | 8 µg/mL
4 | Oc1ccc(CCCCCCc2ccc(O)c(O)c2)cc1O | 16 µg/mL | 512 µg/mL | 8 µg/mL | 8 µg/mL | 512 µg/mL | 0.06 µg/mL | 0.06 µg/mL | Non-Toxic | 64 µg/mL | 512 µg/mL | Non-Toxic | 0.06 µg/mL | 0.06 µg/mL | 64 µg/mL | 16 µg/mL | 8 µg/mL | 8 µg/mL
5 | Oc1ccc(CCCCCCCc2ccc(O)c(O)c2)cc1O | 16 µg/mL | 512 µg/mL | 8 µg/mL | 8 µg/mL | 512 µg/mL | 0.06 µg/mL | 0.06 µg/mL | Non-Toxic | 64 µg/mL | 512 µg/mL | Non-Toxic | 0.06 µg/mL | 0.06 µg/mL | 64 µg/mL | 16 µg/mL | 8 µg/mL | 8 µg/mL
6 | O=C(NCCc1ccc(O)c(O)c1)c1ccc(O)c(O)c1 | 16 µg/mL | 512 µg/mL | 4 µg/mL | 2 µg/mL | 512 µg/mL | 0.06 µg/mL | 0.06 µg/mL | Non-Toxic | 32 µg/mL | 512 µg/mL | Non-Toxic | 0.06 µg/mL | 0.06 µg/mL | 64 µg/mL | 16 µg/mL | 4 µg/mL | 2 µg/mL
7 | Oc1ccc(CCCCc2ccccc2O)cc1O | 16 µg/mL | 512 µg/mL | 8 µg/mL | 4 µg/mL | 512 µg/mL | 0.06 µg/mL | 0.06 µg/mL | Non-Toxic | 64 µg/mL | 512 µg/mL | Non-Toxic | 0.06 µg/mL | 0.06 µg/mL | 64 µg/mL | 16 µg/mL | 4 µg/mL | 4 µg/mL
8 | Oc1ccc(CCCCCc2ccc(O)c(O)c2)cc1O | 16 µg/mL | 512 µg/mL | 8 µg/mL | 8 µg/mL | 1020 µg/mL | 0.06 µg/mL | 0.06 µg/mL |  | 64 µg/mL | 1020 µg/mL | Non-Toxic | 0.06 µg/mL | 0.06 µg/mL | 64 µg/mL | 16 µg/mL | 8 µg/mL | 8 µg/mL
9 | Cc1ccc(C(=O)NCCc2ccc(O)c(O)c2)cc1 | 16 µg/mL |  | 8 µg/mL |  |  |  |  |  |  | 1020 µg/mL |  | 0.06 µg/mL | 0.06 µg/mL | 32 µg/mL | 16 µg/mL | 8 µg/mL | 
